# According to ChEMBL document CHEMBL3286182, “4-aminoquinolone piperidine amides: noncovalent inhibitors of DprE1 with long residence time and potent antimycobacterial activity” (J Med Chem, 2014):
# pIC50: −log10 of the molar value. Activity calls are given as the source filed them. The rule behind the calls is not given here.
# Key:
# Cytochrome P450 3A4 = Cytochrome P450 3A4 (Homo sapiens, UniProt P08684); assay: Inhibition of CYP3A4 (unknown origin); format: ADME
# Method in brief: (§1)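 CYP inhibition IC50 measured on isoforms CYP3A4, CYP2D6, CYP2C9, CYP2C19 and CYP1A2.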
# [1] = Permeability of the compound from basolateral to apical side in human Caco2 cells; format: ADME, cell-based; settings: Caco-2, read-out: permeability
# [2] = Permeability of the compound from apical to basolateral side in human Caco2 cells; format: ADME, cell-based; settings: Caco-2, read-out: permeability
# [3] = tested on: Mycobacterium tuberculosis; assay: Antimycobacterial activity against Mycobacterium tuberculosis H37Rv under hypoxic condition after 6 days by resazurin assay; format: functional
# [4] = Inhibition of Mycobacterium smegmatis recombinant DprE1 using farnesylphosphoryl-beta-D-ribofuranose as substrate assessed as conversion of amplex red to resorufin after 30 mins; parameters: species or system Mycolicibacterium smegmatis
# Method in brief: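 Msm DprE1 (thioredoxin-6His fusion of Msm Rv3790) at 75 nM, preincubated 30 min with 10 μM FAD. Buffer: 50 mM glycylglycine pH 8.5, 200 mM potassium glutamate, 0.002% Brij-35, 2% DMSO, 25 °C. Started with 300 μM farnesylphosphoryl-β-D-ribofuranose, 0.01 mg/mL HRP and 50 μM Amplex Red.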
# [5] = Inhibition of Mycobacterium smegmatis DprE1 Y321H mutant using farnesylphosphoryl-beta-D-ribofuranose as substrate assessed as conversion of amplex red to resorufin after 30 mins; parameters: species or system Mycolicibacterium smegmatis
# Method in brief: (§2)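 Recombinant M. smegmatis DprE1 (thioredoxin-6His fusion), wild type or Y321H, 75 nM. Enzyme was preincubated 30 min in FAD assay mix: 50 mM glycylglycine pH 8.5, 200 mM potassium glutamate, 10 μM FAD, 0.002% Brij-35, 2% DMSO. Reaction was started with 300 μM farnesylphosphoryl-β-D-ribofuranose, 0.01 mg/mL HRP and 50 μM amplex red at 25 °C.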
# [6] = tested on: Mycolicibacterium smegmatis; assay: Ratio of IC50 for Mycobacterium smegmatis DprE1 Y321H mutant to IC50 for Mycobacterium smegmatis recombinant wild type DprE1; method in brief: as §2
# Haemophilus influenzae [7] = assay: Antimicrobial activity against Haemophilus influenzae ARC158 at 100 uM; format: functional, organism-based
# Method in brief: (§3)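 Nonmycobacterial panel of Candida albicans, Gram-negative and Gram-positive pathogens.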
# [8] = Solubility of the compound in fed-state simulated intestinal fluid at pH 6.5; format: ADME
# [9] = tested on: Mycolicibacterium smegmatis; assay: Antimicrobial activity against Mycobacterium smegmatis ATCC 607 at 100 uM; format: functional, organism-based
# Escherichia coli [10] = assay: Antimicrobial activity against Escherichia coli ARC524 at 100 uM; format: functional, organism-based; method in brief: as §3
# [11] = Fraction unbound in human plasma at 20 uM after 18 hrs by equilibrium dialysis method; format: ADME, cell-free
# Pseudomonas aeruginosa [12] = assay: Antimicrobial activity against Pseudomonas aeruginosa ARC545 at 100 uM; format: functional, organism-based; method in brief: as §3
# Staphylococcus aureus = assay: Antimicrobial activity against Staphylococcus aureus ARC517 at 100 uM; format: functional, organism-based; method in brief: as §3
# Haemophilus influenzae [13] = assay: Antimicrobial activity against Haemophilus influenzae ARC446 at 100 uM; format: functional, organism-based; method in brief: as §3
# Cytochrome P450 2C9 = Cytochrome P450 2C9 (Homo sapiens, UniProt P11712); assay: Inhibition of CYP2C9 (unknown origin); format: ADME; method in brief: as §1
# Klebsiella pneumoniae = assay: Antimicrobial activity against Klebsiella pneumoniae ARC1865 at 100 uM; format: functional, organism-based; method in brief: as §3
# [14] = tested on: Mycobacterium tuberculosis; assay: Antimycobacterial activity against Mycobacterium tuberculosis H37Rv after 5 days by standard microdilution method; format: functional; settings: 120 h
# Cytochrome P450 1A2 = molecular target: T1, Cytochrome P450 1A2 (Homo sapiens, UniProt P05177); assay: Inhibition of CYP1A2 (unknown origin); format: ADME; method in brief: as §1
# T1 sequence (P05177 whole entry): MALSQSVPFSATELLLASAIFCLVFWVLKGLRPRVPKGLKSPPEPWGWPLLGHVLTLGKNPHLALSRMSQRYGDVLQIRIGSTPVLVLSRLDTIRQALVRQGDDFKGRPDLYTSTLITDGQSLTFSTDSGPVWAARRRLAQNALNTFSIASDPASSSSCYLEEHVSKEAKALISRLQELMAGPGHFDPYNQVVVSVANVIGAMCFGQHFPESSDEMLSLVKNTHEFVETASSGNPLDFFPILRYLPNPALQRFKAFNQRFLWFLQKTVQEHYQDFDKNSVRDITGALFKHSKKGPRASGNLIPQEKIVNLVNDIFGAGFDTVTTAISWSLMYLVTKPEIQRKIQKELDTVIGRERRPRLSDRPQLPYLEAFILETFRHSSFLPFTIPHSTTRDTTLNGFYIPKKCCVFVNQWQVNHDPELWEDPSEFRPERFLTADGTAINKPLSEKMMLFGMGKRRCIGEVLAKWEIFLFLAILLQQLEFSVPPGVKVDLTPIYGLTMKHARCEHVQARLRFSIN
# Streptococcus pneumoniae = assay: Antimicrobial activity against Streptococcus pneumoniae ARC548 at 100 uM; format: functional, organism-based; method in brief: as §3
# [15] = tested on: Mycobacterium tuberculosis; assay: Antimycobacterial activity against Mycobacterium tuberculosis over expressing DprE1 after 5 days by standard microdilution method; format: functional; settings: 120 h
# [16] = Intrinsic clearance in human liver microsomes at 1 uM up to 30 mins by LC-MS/MS analysis; format: ADME; settings: read-out: CLH
# Pseudomonas aeruginosa [17] = assay: Antimicrobial activity against Pseudomonas aeruginosa ARC546 at 100 uM; format: functional, organism-based; method in brief: as §3
# Candida albicans = assay: Antimicrobial activity against Candida albicans ARC527 at 100 uM; format: functional, organism-based; method in brief: as §3
# Adenosine receptor A1 = molecular target: T2, Adenosine receptor A1 (Homo sapiens, UniProt P30542); assay: Inhibition of adenosine A1 receptor (unknown origin)
# T2 sequence (P30542 whole entry): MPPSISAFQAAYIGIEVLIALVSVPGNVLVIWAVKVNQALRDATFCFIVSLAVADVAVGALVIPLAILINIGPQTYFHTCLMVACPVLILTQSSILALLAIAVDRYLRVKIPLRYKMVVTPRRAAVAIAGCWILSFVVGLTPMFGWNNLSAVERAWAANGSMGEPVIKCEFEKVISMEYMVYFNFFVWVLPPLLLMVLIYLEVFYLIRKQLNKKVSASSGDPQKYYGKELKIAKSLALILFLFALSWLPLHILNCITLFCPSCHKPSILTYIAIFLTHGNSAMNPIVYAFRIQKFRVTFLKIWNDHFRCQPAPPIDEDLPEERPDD
# Method in brief: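 Secondary pharmacology panel of binding, enzyme and functional assays covering 24 molecular targets. Activity recorded as a defined Ki/IC50/EC50.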
# [18] = tested on: Mycolicibacterium smegmatis; assay: Antimicrobial activity against Mycobacterium smegmatis mc2155 at 100 uM; format: functional, organism-based; settings: str. MC2 155
# [19] = Octanol-water partition coefficient, log D of the compound by shake-flask method; format: physicochemical
# [20] = Solubility of the compound in 0.1 M phosphate buffer at pH 7.4 after 24 hrs by UV and MS analysis; format: physicochemical
# [21] = Intrinsic clearance in rat cryopreserved hepatocytes assessed per 10^6 cells at 1 uM up to 120 mins by LC-MS/MS analysis; format: ADME, cell-based, Hepatocyte; settings: read-out: CLH
# Cytochrome P450 2D6 = Cytochrome P450 2D6 (Homo sapiens, UniProt P10635); assay: Inhibition of CYP2D6 (unknown origin); format: ADME; method in brief: as §1
# Cytochrome P450 2C19 = Cytochrome P450 2C19 (Homo sapiens, UniProt P33261); assay: Inhibition of CYP2C19 (unknown origin); format: ADME; method in brief: as §1
# Escherichia coli [22] = assay: Antimicrobial activity against Escherichia coli ARC523 at 100 uM; format: functional, organism-based; method in brief: as §3
# [23] = Cytotoxicity against human A549 cells after 72 hrs by resazurin based fluorescence assay; format: cell-based; settings: read-out: MIC
# Method in brief: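 Cytotoxicity read as MMIC, the MIC on the A549 cell line.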
# [24] = Elimination half life in Wistar rat at 2 mg/kg, iv; format: ADME, organism-based; parameters: dose 2 mg/kg, route intravenous; settings: in vivo, read-out: beta t1/2 (converted)
# Method in brief: (§4)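 Male Wistar rats given a single dose, 2 mg/kg intravenously or 10 mg/kg orally. Plasma concentration followed over time, n = 2 per compound. Parameters taken from the plasma curves: C0 (iv), Cmax (oral), AUC0−∞, elimination half-life, plasma clearance, Vss and oral bioavailability.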
# [25] = Initial plasma concentration in Wistar rat at 2 mg/kg, iv; format: ADME, organism-based; parameters: dose 2 mg/kg, route intravenous; method in brief: as §4
# [26] = Cmax in Wistar rat at 10 mg/kg, po; format: ADME, organism-based; parameters: dose 10 mg/kg, route oral; settings: in vivo; method in brief: as §4
# [27] = molecular target: Voltage-gated inwardly rectifying potassium channel KCNH2 (Homo sapiens, UniProt Q12809); assay: Inhibition of human ERG by medium-throughput electrophysiology
# [28] = AUC (0 to infinity) in Wistar rat at 10 mg/kg, po; format: ADME, organism-based; parameters: time infinity, dose 10 mg/kg, route oral; settings: plasma; method in brief: as §4
# [29] = AUC (0 to infinity) in Wistar rat at 2 mg/kg, iv; format: ADME, organism-based; parameters: dose 2 mg/kg, route intravenous, time infinity; settings: plasma; method in brief: as §4
# [30] = Oral bioavailability in Wistar rat at 10 mg/kg; format: ADME, organism-based; settings: in vivo; method in brief: as §4
# [31] = Elimination half life in Wistar rat at 10 mg/kg, po; format: ADME, organism-based; parameters: dose 10 mg/kg, route oral; settings: in vivo, read-out: beta t1/2 (converted); method in brief: as §4
# [32] = Volume of distribution at steady state in Wistar rat at 2 mg/kg, iv; format: ADME, organism-based; parameters: dose 2 mg/kg, route intravenous; settings: in vivo, read-out: Vdss; method in brief: as §4
# [33] = Clearance in Wistar rat at 2 mg/kg, iv; format: ADME, organism-based; parameters: dose 2 mg/kg, route intravenous; settings: in vivo; method in brief: as §4
# Sequence of Cytochrome P450 2C19 (P33261 whole entry): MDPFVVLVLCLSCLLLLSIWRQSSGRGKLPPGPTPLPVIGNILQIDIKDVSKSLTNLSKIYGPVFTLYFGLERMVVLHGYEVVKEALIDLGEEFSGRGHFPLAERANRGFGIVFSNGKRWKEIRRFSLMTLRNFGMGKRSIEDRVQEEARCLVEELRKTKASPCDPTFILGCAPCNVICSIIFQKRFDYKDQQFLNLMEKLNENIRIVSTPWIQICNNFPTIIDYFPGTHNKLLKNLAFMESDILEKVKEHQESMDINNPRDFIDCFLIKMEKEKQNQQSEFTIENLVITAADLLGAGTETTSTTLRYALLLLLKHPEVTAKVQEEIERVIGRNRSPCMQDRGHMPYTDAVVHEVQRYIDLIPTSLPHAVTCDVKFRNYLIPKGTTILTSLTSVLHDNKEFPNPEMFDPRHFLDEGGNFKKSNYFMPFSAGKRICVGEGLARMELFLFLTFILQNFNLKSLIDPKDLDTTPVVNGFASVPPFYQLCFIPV
# Sequence of Cytochrome P450 2C9 (P11712 whole entry): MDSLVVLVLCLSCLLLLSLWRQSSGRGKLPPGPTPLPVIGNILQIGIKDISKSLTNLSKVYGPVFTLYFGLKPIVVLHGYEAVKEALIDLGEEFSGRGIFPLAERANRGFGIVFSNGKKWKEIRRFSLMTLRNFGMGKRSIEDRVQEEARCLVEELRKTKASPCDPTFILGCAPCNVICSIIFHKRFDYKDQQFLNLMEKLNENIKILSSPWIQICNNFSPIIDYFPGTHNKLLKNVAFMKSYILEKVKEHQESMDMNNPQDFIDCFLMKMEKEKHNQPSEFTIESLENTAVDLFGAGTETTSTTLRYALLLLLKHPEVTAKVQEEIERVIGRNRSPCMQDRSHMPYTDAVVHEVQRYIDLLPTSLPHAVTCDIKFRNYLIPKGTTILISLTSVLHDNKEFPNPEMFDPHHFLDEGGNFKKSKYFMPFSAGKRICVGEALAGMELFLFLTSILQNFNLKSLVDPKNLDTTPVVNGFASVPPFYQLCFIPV
# Sequence of Cytochrome P450 2D6 (P10635 whole entry): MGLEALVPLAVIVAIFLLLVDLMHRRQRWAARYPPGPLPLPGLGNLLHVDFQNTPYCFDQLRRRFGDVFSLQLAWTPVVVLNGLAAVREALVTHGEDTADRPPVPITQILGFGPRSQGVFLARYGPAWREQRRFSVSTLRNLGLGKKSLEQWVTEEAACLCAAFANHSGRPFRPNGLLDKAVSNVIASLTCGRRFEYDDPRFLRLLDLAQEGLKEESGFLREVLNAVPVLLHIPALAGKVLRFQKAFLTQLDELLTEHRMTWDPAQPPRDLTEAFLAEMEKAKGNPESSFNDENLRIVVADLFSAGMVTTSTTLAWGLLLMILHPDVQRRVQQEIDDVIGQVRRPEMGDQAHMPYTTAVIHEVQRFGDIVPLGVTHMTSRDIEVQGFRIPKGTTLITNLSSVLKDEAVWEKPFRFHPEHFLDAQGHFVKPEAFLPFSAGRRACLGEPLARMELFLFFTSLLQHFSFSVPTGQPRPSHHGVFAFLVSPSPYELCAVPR
# Sequence of Cytochrome P450 3A4 (P08684 whole entry, canonical isoform): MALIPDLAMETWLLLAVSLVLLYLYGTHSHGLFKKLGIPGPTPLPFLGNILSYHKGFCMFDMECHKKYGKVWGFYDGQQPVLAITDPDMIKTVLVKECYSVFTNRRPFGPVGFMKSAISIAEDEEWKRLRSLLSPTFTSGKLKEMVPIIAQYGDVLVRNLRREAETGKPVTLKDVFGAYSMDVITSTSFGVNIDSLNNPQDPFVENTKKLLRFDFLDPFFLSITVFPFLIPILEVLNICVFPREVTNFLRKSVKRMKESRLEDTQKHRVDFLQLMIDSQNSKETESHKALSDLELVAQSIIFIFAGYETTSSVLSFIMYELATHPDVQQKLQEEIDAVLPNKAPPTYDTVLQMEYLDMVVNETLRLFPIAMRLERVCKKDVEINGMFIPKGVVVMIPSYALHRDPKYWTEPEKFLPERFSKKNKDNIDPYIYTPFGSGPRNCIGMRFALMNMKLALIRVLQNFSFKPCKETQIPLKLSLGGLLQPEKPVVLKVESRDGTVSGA
# Sequence of Voltage-gated inwardly rectifying potassium channel KCNH2 (Q12809 whole entry): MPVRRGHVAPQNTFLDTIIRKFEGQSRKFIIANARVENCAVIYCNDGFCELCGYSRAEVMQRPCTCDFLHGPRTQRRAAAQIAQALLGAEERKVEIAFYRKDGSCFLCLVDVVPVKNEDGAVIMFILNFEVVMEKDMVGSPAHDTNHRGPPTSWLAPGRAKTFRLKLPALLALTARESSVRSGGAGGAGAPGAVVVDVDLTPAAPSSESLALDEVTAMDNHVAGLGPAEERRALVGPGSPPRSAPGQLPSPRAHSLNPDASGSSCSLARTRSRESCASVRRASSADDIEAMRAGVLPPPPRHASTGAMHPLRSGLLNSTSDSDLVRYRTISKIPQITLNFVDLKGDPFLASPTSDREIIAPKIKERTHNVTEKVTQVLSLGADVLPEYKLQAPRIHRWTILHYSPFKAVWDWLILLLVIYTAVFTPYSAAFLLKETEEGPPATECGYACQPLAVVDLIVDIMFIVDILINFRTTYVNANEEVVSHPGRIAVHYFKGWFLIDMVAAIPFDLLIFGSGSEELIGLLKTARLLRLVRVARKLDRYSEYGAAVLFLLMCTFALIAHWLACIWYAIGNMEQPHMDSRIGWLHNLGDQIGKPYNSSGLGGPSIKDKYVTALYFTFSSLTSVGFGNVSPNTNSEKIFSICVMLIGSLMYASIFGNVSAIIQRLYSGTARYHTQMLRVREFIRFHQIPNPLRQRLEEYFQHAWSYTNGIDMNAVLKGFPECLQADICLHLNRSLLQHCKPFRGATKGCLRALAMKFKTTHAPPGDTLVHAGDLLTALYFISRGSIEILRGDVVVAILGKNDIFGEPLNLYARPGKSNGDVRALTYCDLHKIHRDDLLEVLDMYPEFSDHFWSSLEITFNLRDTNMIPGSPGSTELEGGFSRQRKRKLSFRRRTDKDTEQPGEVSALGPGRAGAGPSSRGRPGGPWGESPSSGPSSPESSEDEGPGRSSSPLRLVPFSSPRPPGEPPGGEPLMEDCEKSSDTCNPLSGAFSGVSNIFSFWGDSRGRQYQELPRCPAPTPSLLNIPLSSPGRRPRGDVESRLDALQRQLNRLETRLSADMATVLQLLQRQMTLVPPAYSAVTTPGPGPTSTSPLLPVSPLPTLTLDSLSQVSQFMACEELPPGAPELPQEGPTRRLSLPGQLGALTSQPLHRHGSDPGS
Compound,INH (Cytochrome P450 3A4) [µM],Papp B→A [1] [×10⁻⁶ cm/s],Papp A→B [2] [×10⁻⁶ cm/s],Activity [3],pIC50 [4],Activity (Haemophilus influenzae [7]),Activity [9],Activity (Escherichia coli [10]),"fraction unbound at 18 h, 20 µM [11]",Activity (Pseudomonas aeruginosa [12]),Activity (Staphylococcus aureus),Activity (Haemophilus influenzae [13]),INH (Cytochrome P450 2C9) [µM],Activity (Klebsiella pneumoniae),MIC [14] [µM],INH (Cytochrome P450 1A2) [µM],Activity (Streptococcus pneumoniae),microsomal CLint at 1 µM [16] [µL/min/mg],Activity (Pseudomonas aeruginosa [17]),Activity (Candida albicans),other results
Cc1onc(C(=O)N2CCC(Nc3cc(=O)n(C)c4cc(F)c(F)cc34)CC2)c1C,> 30,21,22,inactive,7.42,inactive,inactive,inactive,0.05,inactive,inactive,inactive,> 30,inactive,0.78,> 30,inactive,49,inactive,inactive,pIC50 [5]: 5.15; fold change (FC) [6]: 165; solubility [8]: 91 µM; MIC [15]: 100 µM; pIC50 (Adenosine receptor A1): 5.10; Activity [18]: inactive; logD [19]: 2.3; solubility at 24 h [20]: 28 µM; hepatocyte CLint at 1 µM [21]: 17 µL/min/1e6 cells; INH (Cytochrome P450 2D6): > 30 µM; INH (Cytochrome P450 2C19): > 30 µM; Activity (Escherichia coli [22]): inactive; MCC at 72 h [23]: > 16 µM
Cn1ncc(C(=O)N2CCC(Nc3cc(=O)n(C)c4ccccc34)CC2)c1Cl,> 30,23,4,inactive,6.85,inactive,inactive,inactive,0.03,inactive,inactive,inactive,> 30,inactive,25,> 30,inactive,14,inactive,inactive,half-life [24]: 1.1 h; C0 [25]: 5.4 µM; Cmax [26]: 7 µM; pIC50 [27]: < 4.48; AUC(0-inf) [28]: 19 µM·h; AUC(0-inf) [29]: 3.4 µM·h; bioavailability [30]: 100%; half-life [31]: 1.3 h; pIC50 (Adenosine receptor A1): 5.10; Activity [18]: inactive; logD [19]: 2; solubility at 24 h [20]: 78 µM; hepatocyte CLint at 1 µM [21]: 8 µL/min/1e6 cells; INH (Cytochrome P450 2D6): > 30 µM; Vd [32]: 1.2 L/kg; INH (Cytochrome P450 2C19): > 30 µM; clearance [33]: 24.8 mL/min/kg; Activity (Escherichia coli [22]): inactive; MCC at 72 h [23]: > 100 µM
